Data set [1] has as its target aequorin (AEQ), cysteine-free mutant (Aequorea victoria, UniProt P07164, C152S/C159S/C187S). Put plainly: AEQ bioluminescence inhibition assay. Format: biochemical. The settings on record: for effect on bioluminescence emission of AEQ: 5.0 × 10^–10 M coelenterazine, 2 h incubation; for expected suitability for the inhibition assay: speculated, compounds not available, test planned.

For data set [2], the system named is aequorin (AEQ). The experiment in a line: AEQ bioluminescence inhibition assay in spiked tap water. The data set is classed as biochemical, Aequorea victoria. Summed up: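 Tap water was spiked with test compound standards prepared in DMSO. Same conditions as the buffer assay: 20 μL sample into 80 μL 1.21 × 10−7 M apoAEQ (30 mM Tris/HCl pH 7.5, 2 mM EDTA), 5.0 × 10−10 M final coelenterazine, triplicates, 2 h at 4 °C. Light was triggered with 100 μL 100 mM Tris/HCl pH 7.5, 100 mM CaCl2 and read for 6 s.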

The test system of data set [3] is aequorin (AEQ). Put plainly: Effect of OH-PCB on AEQ. Format: biochemical, Aequorea victoria. As to conditions: initial experiments with apoaequorin and coelenterazine. Summed up: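 ApoAEQ stock was diluted to 1.21 × 10−7 M in 30 mM Tris/HCl pH 7.5, 2 mM EDTA and charged with three-fold molar excess coelenterazine, 4 °C, 18 h. Aequorin was then mixed with test compound in DMSO at 10% or 20% v/v, with DMSO-only and buffer controls. A 10 μL portion was triggered with 50 μL 100 mM Tris/HCl pH 7.5, 100 mM CaCl2 and read on a tube luminometer.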

Data set [4] concerns aequorin (AEQ). The experiment in a line: AEQ bioluminescence inhibition assay in spiked human serum. The data set is classed as biochemical, Aequorea victoria. Summed up: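 Cysteine-free apoaequorin was expressed in E. coli, secreted, and purified by DEAE and butyl HIC to >95% purity. Human serum was spiked with test compound standards in DMSO (90 μL serum + 10 μL standard). 20 μL of this was added to 80 μL 1.21 × 10−7 M apoAEQ in Buffer A with 5.0 × 10−10 M final coelenterazine, in triplicate, held 2 h at 4 °C. Ca2+/Tris pH 7.5 injection triggered light, collected for 6 s.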

Data set [5] deals with aequorin (AEQ). Put plainly: Selectivity studies of the AEQ inhibition assay. Format: biochemical, Aequorea victoria. As to conditions: 1.0 × 10^−4 M compound, 5.0 × 10^−10 M coelenterazine. In a few lines: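 Selectivity used the optimized inhibition format with various organic compounds dissolved in DMSO. 1.21 × 10−7 M apoAEQ was incubated with 1.0 × 10−4 M compound and 5.0 × 10−10 M coelenterazine, 2 h at 4 °C. Light was triggered by Ca2+ (100 mM CaCl2, 100 mM Tris/HCl pH 7.5) and collected for 6 s. Values are the mean of three measurements ± 1 standard deviation.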

For data set [6] the following is noted: cited from earlier work.
In another data set the target is apoaequorin (apoAEQ) (Aequorea victoria, UniProt P07164, C152S/C159S/C187S). The experiment in a line: Coelenterazine dose-response curve - EC50 determination. The data set is classed as biochemical.
Chain of apoaequorin (apoAEQ) (P07164 8-196 C152S/C159S/C187S): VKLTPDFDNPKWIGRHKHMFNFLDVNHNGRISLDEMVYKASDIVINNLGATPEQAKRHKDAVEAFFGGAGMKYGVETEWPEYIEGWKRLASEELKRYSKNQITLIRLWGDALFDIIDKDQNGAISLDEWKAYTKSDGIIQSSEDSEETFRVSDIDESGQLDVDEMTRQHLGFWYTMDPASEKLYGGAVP
For data set [7] the following is noted: fetal rat plasma and brain; cited from earlier work.

The IC50 is the concentration at which inhibition is half-maximal. The EC50 is the midpoint of the concentration-response curve.

Chain of aequorin (AEQ), cysteine-free mutant (P07164 8-196 C152S/C159S/C187S): as above

In data set [1], `Oc1cccc(-c2cc(Cl)ccc2Cl)c1O` [2,3-dihydroxy-2',5'-dichlorobiphenyl] gave an IC50 of 1380 µM. This counts as millimolar.
On the same count and under the same terms, the value for `Oc1c(Cl)cc(-c2ccccc2Cl)cc1Cl` [4-hydroxy-2',3,5-trichlorobiphenyl] was 290 µM.
For the molecule `Oc1ccc(Cl)cc1-c1cc(Cl)c(Cl)c(Cl)c1Cl` [2-hydroxy-2',3',4',5,5'-pentachlorobiphenyl], in the data set with aequorin (AEQ) [2], the “detection limit in tap water” value amounted to 132 nM. Also, the “decrease of AEQ bioluminescence activity” value in the data set on aequorin (AEQ) [3] was 99%. In data set [1], this molecule came in with an IC50 of 0.097 µM. The same molecule gave a detection limit in data set [1] (5.0 × 10^−10 M coelenterazine, buffer) of 33 nM. Besides, the “detection limit in buffer containing HSA” value in data set [1] (buffer containing HSA (data not shown)) was determined as 3.45 µM. Further, the “detection limit in serum” value in the data set on aequorin (AEQ) [4] was 5.02 µM.
Take `Oc1c(Cl)cc(-c2ccc(Cl)c(Cl)c2)cc1Cl` [4-hydroxy-3,3',4',5-tetrachlorobiphenyl]: in data set [1], 130 µM corresponded to half-maximal inhibition (IC50) and the “effect on bioluminescence emission of AEQ” value (“effect … of AEQ” for short) is reported as “only a small alteration of the bioluminescence signal”.
For `Oc1ccc(-c2cc(Cl)c(Cl)c(Cl)c2Cl)cc1Cl` [4-hydroxy-2',3,3',4',5'-pentachlorobiphenyl], in that order: 2.28 µM and “greatly inhibited aequorin bioluminescence”.
`Oc1ccccc1-c1cc(Cl)c(Cl)c(Cl)c1Cl` [2 hydroxy-2',3',4',5'-tetrachlorobiphenyl] gave an IC50 in data set [1] of 1.33 µM.
Turning to `NC12CC3CC(CC(C3)C1)C2` [amantadine], the “effect on bioluminescence generated by AEQ” value (“effect … by AEQ” below) in the data set on aequorin (AEQ) [5] is “do not decrease the bioluminescence”.
As for `Oc1ccc(-c2c(Cl)c(Cl)cc(Cl)c2Cl)c(Cl)c1` [4-hydroxy-2,2',3',5',6'-pentachlorobiphenyl], in data set [1], the IC50 was 9.77 µM and the “effect … of AEQ” value is reported as “greatly inhibited aequorin bioluminescence”.
For `Oc1ccc(-c2ccc(Cl)c(Cl)c2)cc1O` [3,4-dihydroxy-3',4'-dichlorobiphenyl], in that order: > 2000 µM and “did not produce a decrease in the bioluminescence emission of AEQ”.
In data set [1], `Oc1ccccc1-c1c(Cl)cc(Cl)cc1Cl` [2-hydroxy-2',4',6'-trichlorobiphenyl] showed an IC50 of 155 µM.
`Oc1c(Cl)cc(-c2ccc(Cl)cc2Cl)cc1Cl` [4-hydroxy-2',3,4',5-tetrachlorobiphenyl] gave a half-maximal inhibitory concentration (IC50) in data set [1] of 17.5 µM.
The same measure, in the same setting: the value for `Oc1cccc(-c2ccc(Cl)c(Cl)c2)c1O` [2,3-dihydroxy-3',4'-dichlorobiphenyl] was 550 µM.
Regarding `Oc1cccc(-c2ccc(Cl)cc2)c1` [3-hydroxy-4'-chlorobiphenyl], in data set [1], the IC50 is > 2000 µM and the “effect … of AEQ” value is recorded as “did not produce a decrease in the bioluminescence emission of AEQ”.
With `CN1CCC[C@H]1c1cccnc1` [nicotine], the “effect … by AEQ” value with aequorin (AEQ) [5] is on record as “do not decrease the bioluminescence”.
In the case of `Oc1c(Cl)ccc(Cl)c1-c1cc(Cl)c(Cl)cc1Cl` [2-hydroxy-2',3,4',5',6-pentachlorobiphenyl], in data set [1], half-maximal inhibition (IC50) required 0.028 µM. For the same molecule, the detection limit in data set [1] (best detection limit of the assay (abstract)) was determined as 11 nM.
Regarding `Oc1c(Cl)cc(-c2cc(Cl)c(Cl)cc2Cl)c(Cl)c1Cl` [4-hydroxy-2,2',3,4',5,5'-hexachlorobiphenyl], the “estrogenic activity” value in data set [6] is “anti-estrogenic”. In addition, in data set [1], the “expected suitability for the inhibition assay” value is recorded as “would be suitable for this inhibition assay”.
On apoaequorin (apoAEQ), `Oc1ccc(Cc2nc3c(Cc4ccccc4)nc(-c4ccc(O)cc4)cn3c2O)cc1` [coelenterazine] had an EC50 of 0.0618 µM.
For the molecule `O=C(O)c1cccc(Cl)c1` [3-chloro-benzoic acid], in the data set with aequorin (AEQ) [5], the “effect … by AEQ” value is given as “do not decrease the bioluminescence”.
`Oc1ccc(-c2cc(Cl)ccc2Cl)cc1` [4-hydroxy-2',5'-dichlorobiphenyl]: in data set [1], the IC50 was found to be 138 µM.
For `Oc1c(Cl)cc(-c2ccc(Cl)c(Cl)c2)c(Cl)c1Cl` [4-hydroxy-2,3,3',4',5-pentachlorobiphenyl], the “estrogenic activity” value in data set [6] is listed as “weakly estrogenic”. In addition, in data set [1], the “expected suitability for the inhibition assay” value is given as “would be suitable for this inhibition assay”. Besides, the “levels of thyroxine after exposure” value in data set [7] is listed as “lower levels of thyroxine”.
In data set [1], `Oc1ccc(-c2c(Cl)cc(Cl)cc2Cl)cc1` [4-hydroxy-2',4',6'-trichlorobiphenyl] showed an IC50 of 15.4 µM. That is a double-digit micromolar value.

The values above are taken from publication PMC4127403 (Analytical chemistry, 2012).
